Holding throughout (format): functional
One assay has as its system Acinetobacter baumannii. Briefly: Antibacterial activity against Acinetobacter baumannii isolate CAN-ICU 63169 after 24 hrs by microtitre broth dilution method. Particulars: isolate CAN-ICU 63169, 24 h. (In broth dilution the organism is exposed to a series of concentrations in liquid medium.)
For assay [1], the system named is Pseudomonas aeruginosa. As to the kind of experiment: Antibacterial activity against gentamicin/tobramycin-resistant Pseudomonas aeruginosa isolate CANWARD-2011 96846 after 24 hrs by microtitre broth dilution method. Particulars: isolate CANWARD-2011 96846, 24 h.
Assay [2] deals with Escherichia coli. As to the kind of experiment: Antibacterial activity against fluoroquinolone resistant Escherichia coli isolate 80960 harboring beta-lactamase CTX-M-15/TEM-1.
The subject of assay [3] is Escherichia coli. As to the kind of experiment: Antibacterial activity against fluoroquinolone resistant Escherichia coli isolate N-10-1631 harboring beta-lactamase CTX-M-15/OXA-1.
Assay [4] concerns Pseudomonas aeruginosa. As to the kind of experiment: Antibacterial activity against Pseudomonas aeruginosa PAO1 assessed as fractional inhibitory concentration index after 18 hrs in presence of colistin by checkerboard method. The method in brief: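 Checkerboard combinations of the hybrid with each partner antibiotic were tested against P. aeruginosa PAO1. Interaction is expressed as the fractional inhibitory concentration (FIC) index: ≤0.5 means synergy, 1–2 no interaction, ≥4 antagonism.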

For assay [5], the system named is Pseudomonas aeruginosa. Briefly: Potentiation of moxifloxacin induced antibacterial activity against pandrug-resistant Pseudomonas aeruginosa isolate 101243 assessed as moxifloxacin MIC at <= […] ug/ml (reference value: 8 ug/ml).
For the next assay, the system named is Enterococcus faecium. As to the kind of experiment: Antibacterial activity against Enterococcus faecium ATCC 27270 after 24 hrs by microtitre broth dilution method. As to conditions: ATCC 27270, 24 h.
The test system of assay [6] is Pseudomonas aeruginosa. Briefly: Antibacterial activity against pandrug-resistant Pseudomonas aeruginosa isolate 91433.
The test system of assay [7] is Pseudomonas aeruginosa. As to the kind of experiment: Antibacterial activity against pandrug-resistant Pseudomonas aeruginosa isolate 91433 in presence of <= 4 ug/ml of ciprofloxacin (reference value: 8 ug/ml).

For orientation: MIC means the least concentration at which growth counts as inhibited. As for `COc1c(N2C[C@@H]3CCCN(CCCCCCCCCCCCO[C@@H]4[C@@H](O[C@H]5O[C@H](CO)[C@@H](O)[C@H](N)[C@H]5O)[C@H](N)C[C@H](N)[C@H]4O[C@H]4O[C@H](CN)[C@@H](O)C[C@H]4N)[C@@H]3C2)c(F)cc2c(=O)c(C(=O)O)cn(C3CC3)c12.Cl.Cl.Cl.Cl.Cl`, the MIC was 16 µg/mL in the assay with Acinetobacter baumannii; 4 µg/mL in the assay with Pseudomonas aeruginosa [1]; not below 64 µg/mL in the assay with Escherichia coli [2]; not below 64 µg/mL against Escherichia coli [3]; 0.06 µg/mL in the assay with Pseudomonas aeruginosa [5]; 16 µg/mL against Enterococcus faecium. For the same compound, the minimum inhibitory concentration (MIC) against Pseudomonas aeruginosa [6] was 8 µg/mL; in the assay on Pseudomonas aeruginosa [7] it was less than 1 µg/mL. Also, the “fractional inhibitory concentration index (FICI)” value with Pseudomonas aeruginosa [4] is 0.37.

The record behind these values is ChEMBL document CHEMBL3856229, “Hybrid Antibiotic Overcomes Resistance in P. aeruginosa by Enhancing Outer Membrane Penetration and Reducing Efflux” (J Med Chem, 2016).
